# Screening results deposited in PubChem by several laboratories.
# FLuc act counter: FLuc activators, initial screening, artefact control for FLuc-dependent activation tests, biochemical, ATPlite luminescence; Luciferin 4-monooxygenase (Photinus pyralis), P08659; ATPlite luciferase biochemical, 10 min; 0 = ATP-free wells, 1 = DMSO control; activation factor at 10 µM; 200,000 tested, under 10 active; AID 1027, 2008;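 active = luciferase activation factor, scaled between plate controls, of at least 2 with compound at 10 µM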
# Target sequence (P08659 whole entry, looked up): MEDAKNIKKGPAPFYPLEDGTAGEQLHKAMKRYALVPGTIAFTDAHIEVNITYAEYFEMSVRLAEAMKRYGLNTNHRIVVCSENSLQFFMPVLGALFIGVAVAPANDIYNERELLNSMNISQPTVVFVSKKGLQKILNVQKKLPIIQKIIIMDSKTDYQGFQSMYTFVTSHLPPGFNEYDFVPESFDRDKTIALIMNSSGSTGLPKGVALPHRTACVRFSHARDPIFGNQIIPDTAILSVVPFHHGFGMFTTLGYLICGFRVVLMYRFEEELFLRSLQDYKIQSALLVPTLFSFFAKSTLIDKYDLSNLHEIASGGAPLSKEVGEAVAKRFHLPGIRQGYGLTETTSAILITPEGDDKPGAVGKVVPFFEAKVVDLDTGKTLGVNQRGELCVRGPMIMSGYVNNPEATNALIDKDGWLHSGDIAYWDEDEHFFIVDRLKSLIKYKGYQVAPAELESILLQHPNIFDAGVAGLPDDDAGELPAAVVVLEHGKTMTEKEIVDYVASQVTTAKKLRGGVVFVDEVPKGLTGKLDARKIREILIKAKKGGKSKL
#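 Material: luciferase plus luciferin reagent, cell-free. Medium: PBS buffer for ATP. Also added: ATP substrate, dispensed from a 10.24 µM working solution in PBS. Doses: test compounds dosed from 2 mM stocks in 100% DMSO. Incubation: 10 min post-reagent at room temperature. Technique: light output (luminescence). Read-out basis: luminescence gain marking luciferase activators.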
# PPC-1+TRAIL kill: compounds killing PPC-1 cancer cells with TRAIL present, primary screen, TRAIL potentiator project, ATPLite luminescence, uHTS; PPC-1 cells + TRAIL, ATPLite viability luminescence; cell killing (% activity), % at 4 µM or 5 µM; 220,000 compounds, 0.41% hits; AID 1443, 2008;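 active = cell killing above 50% in the first pass at 4 µM, then a duplicate retest at 5 µM averaging 50% or more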;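 also: plate controls were cells with TRAIL plus DMSO for no effect and medium-only wells lacking cells for full effect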
# TRAIL sens C8: viability loss with TRAIL in NB7+C8 cells, primary screen, TRAIL sensitizer project, cell-based, ATPlite luminescence; inhibition (viability loss, TRAIL sensitization), % at 10 µM; 360,000 compounds, 1% hits;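 active = compounds causing at least 50% loss of cell viability in the single-dose screen, relative to plate controls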
# FLuc inhib CS: firefly luciferase enzyme inhibitors, primary screen, artefact control for luciferase-based inhibitor screens, biochemical, luminescence, ATPLite. Luciferin 4-monooxygenase (Photinus pyralis), P08659. 10 min. inhibition, % at 10 µM. 200,000 compounds, 1.5% hits;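 active = inhibition above about 50% when tested at 10 µM, limit read from the data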
# HSP90 refold inh: HSP90 inhibitors, primary screen, cell lysate, luminescence | Rabbit reticulocyte lysate, luciferase refolding luminescence, 3 h | 290,000 compounds, 0.91% hits | inhibition, % at 5.6 µM | Heat shock protein HSP 90 (rabbit reticulocyte lysate; luciferase refolding);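 active = inhibition above the screen-wide mean plus 3 SD, computed separately per campaign, cut at about 16% in these data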;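 also: 0% = DMSO wells and 100% = 60 µM geldanamycin wells; inhibitors lower the luminescence because luciferase stays unfolded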
# Starred values were filed as active, the others as inactive; x = no result given. An excerpt weighted towards active compounds, which were near 2% of everything screened.
SMILES,FLuc act counter,PPC-1+TRAIL kill,TRAIL sens C8,FLuc inhib CS,HSP90 refold inh
CCc1ccc(-c2cn3c(n2)SCC3)cc1,0.4,31.0,28.8,64.1*,4.2
CCOC(=O)c1c(C)sc2c1N(C(=O)CCl)c1cc(Cl)ccc1S2,1.1,4.6,55.0*,-6.1,5.9
CC(=O)Nc1ccc(NC(=O)COc2ccc3c(c2)CCC3)cc1,1,22.0,-3.4,-2.0,-0.3
CCOc1ccc(OCC(=O)N(CCC2=CCCCC2)c2c(N)n(Cc3ccccc3)c(=O)[nH]c2=O)cc1,x,x,56.1*,x,x
Nc1ccc2nn(-c3ccc(F)cc3)nc2c1,x,x,26.9,x,8.3
O=C(O)/C=C1\NC(=O)c2ccccc21,1,11.4,-3.3,-0.7,6.4
O=C1c2ccccc2S(=O)(=O)N1CC1CC(c2ccc(Cl)cc2)=NO1 (stereo not drawn),0.5,11.5,38.6,50.1*,0.3
O=C(COC(=O)c1ccccc1)c1ccc(Br)cc1,0.4,15.1,2.9,56.1*,-1.1
CC(OC(=O)c1ccc(S(C)(=O)=O)c([N+](=O)[O-])c1)C(=O)NC1C2CC3CC(C2)CC1C3 (stereo not drawn),x,x,73.5*,x,x
Cc1cccc(NC(=O)/C(C#N)=C/c2ccc(Cl)cc2)n1,x,x,-12.4,x,-3.2
c1ccc2c(NCCc3c[nH]c4ccccc34)c3ccccc3nc2c1,x,x,75.3*,x,-2.2
CC(=O)c1ccc(NC(=O)Nc2ccccc2)cc1,0.6,40.0,60.1*,35.3,-2.7
CCc1sc(C(=O)Nc2ccc3c(c2)OCO3)cc1C,x,x,32.8,x,x
CCOC(=O)c1nn(-c2ccc(Cl)cc2)cc1O,x,13.6,14.2,x,1.2
CCc1ccc(C(=O)COC(=O)[C@@H](NC(N)=O)[C@@H](C)CC)cc1,0.1,17.3,39.7,89.2*,-5.8
CCN1CCN(Cc2ccc(NC(=O)c3cc(NC(=O)c4cc5cccc(OC)c5o4)cc(OC)c3)cc2C(F)(F)F)CC1,x,14.2,94.8*,x,x
O=C1C(C=Nc2ccccc2O)=C(O)c2ccccc21,0.2,23.6,45.7,84.6*,16.5*
O=C(Nc1ccc(N2CCN(C(=O)c3ccco3)CC2)c(Cl)c1)c1cc2ccccc2o1,1,21.0,60.9*,3.3,2.5
COc1ccc(NC(=O)Nc2cc(C)ccn2)cc1,x,x,58.9*,x,x
C[C@@H](NC(=O)c1[nH]cnc1C(=O)Nc1ccccc1F)c1ccccc1,x,x,20.1,x,x
Cc1ccccc1-c1cc(-c2ccccc2O)on1,0.6,18.8,34.7,35.7,-0.7
COc1cccc(CN2CC(C(=O)NC3CCCCCC3)CCC2=O)c1 (stereo not drawn),x,x,-19.7,x,-5.2
O=C(Nc1ccc(N2CCN(C(=O)c3cccs3)CC2)cc1)c1ccc([N+](=O)[O-])o1,x,x,93.8*,x,-2.6
c1ccc(-c2ccc3ccccc3n2)cc1,x,x,0.3,x,x
COc1cccc(Nc2nc(-c3sc(C)nc3C)cs2)c1,x,x,6.1,x,-2.5
SMILES,FLuc act counter,PPC-1+TRAIL kill,TRAIL sens C8,FLuc inhib CS,HSP90 refold inh
COc1ccccc1/C=N/NC(=Nc1ccc(C)cc1)c1nc2ccccc2s1,1,36.0,x,2.3,9.9
COc1cc2[nH]c(C(=O)Nc3ccc4c(c3)OCCO4)cc2c(OC)c1OC,x,x,34.7,x,7.1
CC[C@@H](C)[C@H](CNC)NC[C@@H](Cc1cccc2ccccc12)NCCc1cccc(C(F)(F)F)c1,x,x,96.1*,x,0.9
Cc1ccc(/C=N/Nc2ccc(C(=O)O)cc2)o1,1,-33.6,42.8,3.6,11.7
Cc1cccc(NC(=O)CSc2nncn2N)c1C,x,x,-1.7,x,x
O=C(Nc1ccc(F)cc1)c1ccccc1NC(=O)C1CCCCC1C(=O)O (stereo not drawn),x,x,-7.6,x,x
O=C(O)/C=C/C(=O)NNC(=O)c1cc(-c2ccccc2)n[nH]1,0.6,21.8,50.8*,43.6,0.6
O=C(NCCO)c1cc(-c2cc(C(=O)NCCO)c3ccccc3n2)nc2ccccc12,x,x,-3.5,x,2.1
CCOc1ccc(/C=C/C(=O)c2c(O)cc(C)oc2=O)cc1,x,x,66.3*,x,-3.1
Clc1ccc(-c2cn3c(n2)-c2ccccc2C3)cc1Cl,0.3,18.2,44.1,65.7*,1.9
CCNc1nc(NCC)nc(N(C)/N=C/c2ccco2)n1,x,x,2.6,x,1.4
CCOc1cccc(-c2cc(=O)[nH][nH]2)c1,1.1,14.6,10.6,-8.8,13.5
Cc1ccc(O)c(-c2cc(-c3ccc(F)cc3)no2)c1,x,x,68.9*,x,-2.9
C=C(c1ccccc1Cl)[n+]1ccccc1,x,x,-2.8,x,-0.9
Cc1ccc2[nH]c3c(c2c1)CN(C(C)C)CC3,x,x,-12.4,x,16.3*
CC(C)C[C@@H](CO)N1CCN(Cc2cccnc2)CCC1=O,x,x,0.3,x,-2.9
O=C(Nc1ccc(N2CCOCC2)c(Cl)c1)c1ccco1,0.4,14.2,40.4,59.1*,12.1
COc1ccc(C(=O)Nc2ccccc2C(=O)Nc2cccnc2)cc1,x,x,53.0*,x,-4.1
Brc1cc2c(cc1/C=N/Nc1nc3ccccc3s1)OCO2,1,8.3,0.4,-1.7,4.1
COc1ccc(-c2csc(NCc3ccco3)n2)cc1,0.3,22.7,16.8,71.9*,-0.5
COc1cc(/C=N/N=C(/N)c2nonc2N)cc(Br)c1OCc1ccccc1C,1,9.3,12.8,-4.6,7.1
O=C(CC1CCCC1)Nc1nc2ccccc2[nH]1,0.8,2.7,50.6*,20.7,-6.2
N/C(=N\OC(=O)CCC1CCCC1)c1ccccc1,0.1,-1.5,-6.1,87.6*,-1.1
COc1ccc2oc(-c3ccco3)cc(=O)c2c1,0.4,15.6,13.2,58.8*,-2.7
COc1ccc(-c2nc3nc(C)cc(C)n3n2)cc1,0.4,37.0,36.9,58.9*,-0.6
SMILES,FLuc act counter,PPC-1+TRAIL kill,TRAIL sens C8,FLuc inhib CS,HSP90 refold inh
N/C(=N\OC(=O)c1cc(Br)ccc1Cl)c1ccccn1,0.5,36.5,48.1,52.1*,1.3
Oc1c(C=NCc2ccccc2)sc2ccccc12,0.8,2.3,8.2,19.4,24.2*
CCCS(=O)(=O)NC(=O)C1(C)CCCN(C(=O)c2cc(OC)c(OC)c(OC)c2)C1 (stereo not drawn),x,x,-3.5,x,x
CCOc1ccc2nc(NC(=O)CN3CCN(CC)CC3)sc2c1,x,x,-3.6,x,-1.6
Cc1ccc(SCc2nc3ccccc3[nH]2)cc1,0.5,40.9,31.9,53.7*,-2.8
COc1ccc(C=C2OC(=O)C(C(C)=O)=C2O)cc1,x,x,83.5*,x,x
